# Measurements collected from several papers.
# Target: SRSF protein kinase 1 (SRPK1, Homo sapiens, UniProt Q96SB4)
SMILES,test,conditions,endpoint,result
FC(F)c1nc2ccccc2n1-c1nc(N2CCOCC2)nc(N2CCOCC2)n1,"enzyme activity, inhibitor",10 µM,remaining activity,92%
FC(F)(F)Oc1cccc(-c2cnc3ccc(-c4ccncc4)nn23)c1,"enzyme activity, inhibitor, radiometric",5 µM,activity vs control,96%
O=C1Nc2ccc(Cl)cc2C1=Cc1cc(Cl)c(O)c(Cl)c1,cell-free assay,0.5 µM,remaining signal,106%
O=C(NCc1ncc(C(F)(F)F)cc1Cl)c1ccc2c(c1)C1(CCS(=O)(=O)CC1)[C@H](C1CC1)N2S(=O)(=O)c1ccc(F)cc1,"cell-free assay, competition with immobilised ligand",1 µM,remaining binding,72%
Cn1c(=O)n(-c2ccc(C(C)(C)C#N)cc2)c2c3cc(-c4cnc5ccccc5c4)ccc3ncc21,"enzyme activity, inhibitor",10 µM,remaining activity,106%
C[C@@H]1CN(c2cc(-c3nn(C)c4ccc(OC5(C)CC5)cc34)ncn2)C[C@H](C)O1,"cell-free assay, competition with immobilised ligand",1 µM,remaining binding,88%
COc1cc(Cl)c(C(=O)N[C@@H](CN[C@H]2CC[C@@H](N)CC2)Cc2ccc(C#N)cc2)cc1-c1ccc(CN[C@H](C)c2ccc(C)cc2)o1,"enzyme activity, inhibitor",1 µM,remaining activity,99%
COc1ccc(COc2ccc(Cc3cnc(N)nc3N)cc2OC)cc1,cell-free assay,0.5 µM,remaining signal,90.4%
CCN(CC)CCNC(=O)c1c(C)[nH]c(/C=C2\C(=O)Nc3ccc(F)cc32)c1C,"enzyme activity, inhibitor",0.3 µM,inhibition,-17%
O=C(Nc1ccc(Oc2ccc(F)cc2)cc1)N1CCc2ncccc2[C@H]1c1ccc(F)cc1,"cell-free assay, competition with immobilised ligand",1 µM,remaining binding,94%
CCCS(=O)(=O)Nc1ccc(F)c(C(=O)c2c[nH]c3ncc(-c4ccc(Cl)cc4)cc23)c1F,"enzyme activity, inhibitor",1 µM,inhibition,< 10%
Nc1ncnc2occ(-c3ccc(NC(=O)Nc4cc(C(F)(F)F)ccc4F)cc3)c12,"cell-free assay, inhibitor",20 µM,remaining signal,59%
COc1cccc2c(NCc3ccccc3)nc(-n3c(N)nc4ccccc43)nc12,"target engagement in cells, inhibitor, chemoproteomics",20 mM,inhibition,5.7%
CC(C1CC1)n1cnc2c(NCc3cccc(C(F)(F)F)c3)nc(NCCN(C)C)nc21 (stereo not shown),"enzyme activity, inhibitor",5 µM,inhibition,> 50%
CC(C)(C)c1nc2c(s1)c1nc(N)ncc1c1ccc(NS(=O)(=O)c3c(F)cccc3F)c(F)c12,"enzyme activity, inhibitor, radiometric",1 µM,remaining activity,99%
Nc1nc(Nc2ccccc2)sc1C(=O)c1c(F)cccc1F,"enzyme activity, inhibitor",10 µM,remaining activity,6%
CC(=O)N1CCC(c2ccc(C(=O)NC(=N)N)cc2C(F)(F)F)CC1,"cell-free assay, competition with immobilised ligand",1 µM,remaining binding,86%
COc1cc2ncnc(Nc3ccc(F)c(Cl)c3)c2cc1OCCCN1CCOCC1,cell-free assay,0.5 µM,remaining signal,98.3%
Nc1nc(NC2CCCCC2)sc1C(=O)c1ccccc1,"enzyme activity, inhibitor",10 µM,remaining activity,93%
COc1cc(Nc2cnc(C#N)c(O[C@H](C)CN(C)C)n2)ncc1-c1cnn(C)c1,"enzyme activity, inhibitor, radiometric",1 µM,remaining activity,89%
O=C(Nc1cnn(-c2csc(C(=O)NC3COC3)c2)c1)Nc1ccccc1Cl,"enzyme activity, inhibitor",5 µM,remaining activity,98.7%
O=C(NCCCC1CCCCC1)c1ccc(CNC(=O)c2cnn(-c3ccccc3)c2C(F)(F)F)cc1,"cell-free assay, competition with immobilised ligand",0.1 µM,remaining binding,95%
Cc1ccc(Nc2nccc(N(C)c3ccc4c(C)n(C)nc4c3)n2)cc1S(N)(=O)=O,"enzyme activity, inhibitor",10 µM,inhibition,-3%
O=C(NS(=O)(=O)c1ccc(NCC2CCOCC2)c([N+](=O)[O-])c1)c1ccc(N2CCN(Cc3ccc(C(F)(F)F)cc3-c3ccc(Cl)cc3)CC2)cc1Oc1cnc2[nH]ccc2c1,"cell-free assay, competition with immobilised ligand",1 µM,remaining binding,100%
COc1cc2ncnc(Nc3ccc(Oc4ccccc4)cc3C)c2cc1OC,"enzyme activity, inhibitor",1 µM,inhibition,0%
C=CC(=O)Nc1cc(Nc2nccc(Nc3cc(Cl)c(F)cc3C(C)(C)O)n2)c(OC)cc1N1CC[C@@H](N(C)C)C1,"enzyme activity, inhibitor",1 µM,inhibition,2%
CO[C@H]1CC[C@H](CNc2ccc(S(=O)(=O)NC(=O)c3ccc(N4CCN(CC5=C(c6ccc(Cl)cc6)CC(C)(C)CC5)CC4)cc3Oc3cnc4[nH]ccc4c3)cc2[N+](=O)[O-])CC1,"cell-free assay, competition with immobilised ligand",1 µM,remaining binding,96%
Cc1cnc(NC2CCOCC2)nc1-n1cnc(C(=O)NC(CN)c2cc(F)cc(Cl)c2)c1 (stereo not shown),"enzyme activity, inhibitor, radiometric",1 µM,remaining activity,96%
CCOc1cc(-c2nncn2C)ccc1Nc1ncc2cc(C)nc(NCC(C)(C)C)c2n1,"enzyme activity, inhibitor, FRET",1 µM,inhibition,< 15%
CNC(=O)c1cc(Oc2ccc(NC(=O)Nc3ccc(Cl)c(C(F)(F)F)c3)cc2)ccn1,"enzyme activity, inhibitor",10 µM,inhibition,6%
N#CCCc1ccc2c(c1)-c1[nH]c3ccc([N+](=O)[O-])cc3c1CC(=O)N2,cell-free assay,0.5 µM,remaining signal,107%
CCCCNc1ncc2c(-c3ccc(F)cc3)nn(C[C@H]3CC[C@H](N)CC3)c2n1,"target engagement in cells, inhibitor, chemoproteomics",20 mM,inhibition,-21.7%
CC/C(=N\NC(=O)NCc1cccc(O)c1)c1ccc(O)c(C)c1O,"enzyme activity, inhibitor",0.1 µM,inhibition,-11.7%
CCCCN(CCCC)C(=O)CN1C[C@H](c2cc(OC)c3c(c2)OCO3)[C@@H](C(=O)O)[C@@H]1CC(C)(C)CCC,"cell-free assay, competition with immobilised ligand",1 µM,remaining binding,100%
